Laboratory results: ChEMBL document CHEMBL6177937, “Design, synthesis, and biological evaluation of novel thiazole derivatives as PI3K/mTOR dual inhibitors” (RSC Med Chem, 2024)

Columns and labels:
[1] = tested on: Panel NCI-60 (60 carcinoma cell lines); experiment: Antiproliferative activity against human NCI-60 cells assessed as growth inhibition at 10 uM measured after 48 hrs by SRB assay relative to control; format: functional; conditions: read-out: GI
Summary of the method: (§1)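 NCI screen: cells seeded at […] per well and preincubated 24 h (37°C, 5% CO2). Compound stocks in DMSO, tested at a single 10 μM. Exposure 48 h. Adherent cells fixed with cold TCA (10% final), suspension cells with 16% TCA. SRB stain read at 515 nm. Percent growth inhibition reported against time-zero and untreated controls.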

ACHN = experiment: Growth inhibition of human ACHN cells at 10 uM measured after 48 hrs by SRB assay relative to control; format: functional; conditions: read-out: GI; summary of the method: as §1
MCF7 = experiment: Growth inhibition of human MCF7 cells at 10 uM measured after 48 hrs by SRB assay relative to control; format: functional; conditions: read-out: GI; summary of the method: as §1
A549 = experiment: Growth inhibition of human A549 cells at 10 uM measured after 48 hrs by SRB assay relative to control; format: functional; conditions: A549, read-out: GI; summary of the method: as §1
NCI-H460 = experiment: Growth inhibition of human NCI-H460 cells at 10 uM measured after 48 hrs by SRB assay relative to control; format: functional; conditions: NCI-H460, read-out: GI; summary of the method: as §1
HCT-116 = experiment: Growth inhibition of human HCT-116 cells at 10 uM measured after 48 hrs by SRB assay relative to control; format: functional; conditions: read-out: GI; summary of the method: as §1
SW-620 = experiment: Growth inhibition of human SW620 cells at 10 uM measured after 48 hrs by SRB assay relative to control; format: functional; conditions: read-out: GI
Summary of the method: (§2)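 Single-dose NCI screen at 10 μM: 48 h exposure at 37°C, 5% CO2; adherent cells fixed in cold TCA (final 10%), suspension cells in TCA (final 16%); SRB stain solubilized in 10 mM Trizma base, absorbance 515 nm; percent growth inhibition calculated relative to untreated control and time-zero plates.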

HT-29 = experiment: Growth inhibition of human HT-29 cells at 10 uM measured after 48 hrs by SRB assay relative to control; format: functional; conditions: HT-29, read-out: GI; summary of the method: as §1
[2] = Cytotoxicity against human PCS-800-017 cells assessed as reduction in cell viability measured after 24 hrs by MTT assay; format: toxicity, cell-based
Summary of the method: (§3)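 MTT viability with 24 h incubation in 96-well plates. Five semi-log concentrations from 0.01 to 100 μM. Formazan absorbance read at 570 nm, with 690 nm background subtracted. Run in triplicate. IC50 obtained by sigmoidal dose-response fitting. Cells are leukemia HL-60(TB) and normal lymphocytes (PCS-800-017).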

HL-60 = experiment: Cytotoxicity against human HL-60 cells assessed as reduction in cell viability measured after 24 hrs by MTT assay; format: functional, cell-based; conditions: HL-60, 24 h; summary of the method: as §3
RXF 393 = experiment: Growth inhibition of human RXF 393 cells at 10 uM measured after 48 hrs by SRB assay relative to control; format: functional; conditions: read-out: GI; summary of the method: as §2
UO-31 = experiment: Growth inhibition of human UO-31 cells at 10 uM measured after 48 hrs by SRB assay relative to control; format: functional; conditions: read-out: GI; summary of the method: as §2
NCI-H322M = experiment: Growth inhibition of human NCI-H322M cells at 10 uM measured after 48 hrs by SRB assay relative to control; format: functional; conditions: read-out: GI; summary of the method: as §1
RPMI-8226 = experiment: Growth inhibition of human RPMI-8226 cells at 10 uM measured after 48 hrs by SRB assay relative to control; format: functional; conditions: RPMI-8226, read-out: GI; summary of the method: as §2
OVCAR-3 = experiment: Growth inhibition of human OVCAR-3 cells at 10 uM measured after 48 hrs by SRB assay relative to control; format: functional; conditions: OVCAR-3, read-out: GI; summary of the method: as §1
KM12 = experiment: Growth inhibition of human KM12 cells at 10 uM measured after 48 hrs by SRB assay relative to control; format: functional; conditions: KM12, read-out: GI; summary of the method: as §1

## C(=N\Nc1nc(-c2ccccc2)cs1)/c1ccc(OCc2ccccc2)cc1
[1]
  inhibition of growth at 10 µM: 13.1%
ACHN
  inhibition of growth at 10 µM: 79.8%

## COc1cc(/C=N/Nc2nc(-c3ccc(Cl)cc3)cs2)ccc1OCc1ccccc1
[1]
  inhibition of growth at 10 µM: 16.5%
MCF7
  inhibition of growth at 10 µM: 45%

## COc1cc(/C=N/Nc2nc(-c3cccc([N+](=O)[O-])c3)cs2)ccc1OCc1ccccc1
[1]
  inhibition of growth at 10 µM: 28.8%

## CCOc1cc(/C=N/Nc2nc(-c3ccc(Cl)cc3)cs2)ccc1OCc1ccccc1
A549
  inhibition of growth at 10 µM: 87.4%
[1]
  inhibition of growth at 10 µM: 37.1%
NCI-H460
  inhibition of growth at 10 µM: 88.8%
HCT-116
  inhibition of growth at 10 µM: 87.5%
SW-620
  inhibition of growth at 10 µM: 76.2%

## O=[N+]([O-])c1cccc(-c2csc(N/N=C/c3ccc(Cl)c([N+](=O)[O-])c3)n2)c1
[1]
  inhibition of growth at 10 µM: 36%

## CCOc1cc(/C=N/Nc2nc(-c3ccc(Br)cc3)cs2)ccc1OCc1ccccc1
A549
  inhibition of growth at 10 µM: 76.4%
[1]
  inhibition of growth at 10 µM: 31.8%
HT-29
  inhibition of growth at 10 µM: 73.9%
NCI-H460
  inhibition of growth at 10 µM: 78.6%
HCT-116
  inhibition of growth at 10 µM: 70.9%
SW-620
  inhibition of growth at 10 µM: 76.1%

## COc1cccc2c1C(=O)c1c(O)c3c(c(O)c1C2=O)C[C@@](O)(C(=O)CO)C[C@@H]3O[C@H]1C[C@H](N)[C@H](O)[C@H](C)O1 [DOXORUBICIN]
[2]
  IC50 at 24 h: 12.5 µM
HL-60
  IC50: 0.45 µM

## CCOc1cc(/C=N/Nc2nc(-c3cccc([N+](=O)[O-])c3)cs2)ccc1OCc1ccccc1
[1]
  inhibition of growth at 10 µM: 23.9%
RXF 393
  inhibition of growth at 10 µM: 79.2%

## Cc1c(/C=N/Nc2nc(-c3cccc([N+](=O)[O-])c3)cs2)c(=O)n(-c2ccccc2)n1C
[1]
  inhibition of growth at 10 µM: 16.2%

## O=[N+]([O-])c1cccc(-c2csc(N/N=C/c3ccc(OCc4ccccc4)cc3)n2)c1
[1]
  inhibition of growth at 10 µM: 18.5%

## CCOc1cc(/C=N/Nc2nc(-c3ccccc3)cs2)ccc1O
[1]
  inhibition of growth at 10 µM: 36.9%

## CCOc1cc(/C=N/Nc2nc(-c3ccccc3)cs2)ccc1OCc1ccccc1
UO-31
  inhibition of growth at 10 µM: 48.1%
[1]
  inhibition of growth at 10 µM: 14.5%

## Cc1c(/C=N/Nc2nc(-c3ccc(Br)cc3)cs2)c(=O)n(-c2ccccc2)n1C
[1]
  inhibition of growth at 10 µM: 9.82%

## COc1cc(/C=N/Nc2nc(-c3ccccc3)cs2)ccc1OCc1ccccc1
[1]
  inhibition of growth at 10 µM: 19.1%

## O=[N+]([O-])c1cccc(-c2csc(N/N=C/c3ccc4c(c3)OCO4)n2)c1
[1]
  inhibition of growth at 10 µM: 18.2%

## O=[N+]([O-])c1cc(/C=N/Nc2nc(-c3ccccc3)cs2)ccc1Cl
[1]
  inhibition of growth at 10 µM: 21.5%
NCI-H322M
  inhibition of growth at 10 µM: 83.1%
RPMI-8226
  inhibition of growth at 10 µM: 85.1%
MCF7
  inhibition of growth at 10 µM: 89.9%
OVCAR-3
  inhibition of growth at 10 µM: 96.2%
KM12
  inhibition of growth at 10 µM: 86.6%
